Results: ChEMBL document CHEMBL5154815, “A Series of Substituted Bis-Aminotriazines Are Activators of the Natriuretic Peptide Receptor C” (J Med Chem, 2022)
Activity calls are given as the source filed them. The calls are words filed in the database; no cut-off is given here. Where a SMILES comes first, the peptide text is derived from it.

Tests used:
[1] = biological target: T1, Atrial natriuretic peptide receptor 3 (Homo sapiens, UniProt P17342); test: Binding affinity to CM5 sensor chip immobilized human NPR-C (27 to 541 residues) assessed as dissociation constant by surface plasmon resonance analysis
T1 sequence (P17342 whole entry): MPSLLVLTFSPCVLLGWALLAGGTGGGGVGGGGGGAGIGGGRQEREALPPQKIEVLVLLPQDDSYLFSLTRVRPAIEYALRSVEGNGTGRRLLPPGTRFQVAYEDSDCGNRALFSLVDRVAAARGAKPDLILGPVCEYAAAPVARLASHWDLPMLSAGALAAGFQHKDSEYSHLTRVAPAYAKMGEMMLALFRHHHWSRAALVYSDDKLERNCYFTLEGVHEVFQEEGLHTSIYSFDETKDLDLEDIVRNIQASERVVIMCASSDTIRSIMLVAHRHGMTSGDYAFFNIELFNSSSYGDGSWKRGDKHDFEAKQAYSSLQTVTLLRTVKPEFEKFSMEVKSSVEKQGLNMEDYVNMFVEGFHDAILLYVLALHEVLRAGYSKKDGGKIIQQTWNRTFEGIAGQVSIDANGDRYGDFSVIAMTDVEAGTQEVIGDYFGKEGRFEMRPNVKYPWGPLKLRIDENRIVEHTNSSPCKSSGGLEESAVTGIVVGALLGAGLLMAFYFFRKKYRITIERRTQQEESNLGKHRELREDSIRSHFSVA

[2] = biological target: T2, Atrial natriuretic peptide receptor 3 (Homo sapiens) (UniProt P17342); test: Agonist activity at NPRC in human Hela cells assessed as decrease in forskolin-induced cAMP level at 100 uM relative to control; assay type: cell-based; set-up: scale not given: the % may be the effect or the level left
T2 sequence (whole entry): T1 sequence (P17342 whole entry)

[3] = biological target: T1, Atrial natriuretic peptide receptor 3; test: Displacement of Flu-P19 probe from human NPR-C (27 to 541 residues) by fluorescence polarization analysis
Summary of the method: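 Competition fluorescence polarization used NPR-C extracellular domain protein (20 nM final) and Flu-P19 probe (150 pM final) in PBS-P with 1% DMSO. Ligand ranged 600–0.274 μM, and samples were assembled on ice. Read-out was at ex 485/em 520 nm, normalized to buffer+probe and protein+probe controls and blanked with buffer alone. EC50 came from curve fitting.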

[4] = biological target: T3, Atrial natriuretic peptide receptor 3 (Rattus norvegicus, UniProt P41740); test: Agonist activity at NPRC in rat aorta assessed as vasorelaxation by Organ bath assay; assay type: tissue-based
T3 sequence (P41740 whole entry): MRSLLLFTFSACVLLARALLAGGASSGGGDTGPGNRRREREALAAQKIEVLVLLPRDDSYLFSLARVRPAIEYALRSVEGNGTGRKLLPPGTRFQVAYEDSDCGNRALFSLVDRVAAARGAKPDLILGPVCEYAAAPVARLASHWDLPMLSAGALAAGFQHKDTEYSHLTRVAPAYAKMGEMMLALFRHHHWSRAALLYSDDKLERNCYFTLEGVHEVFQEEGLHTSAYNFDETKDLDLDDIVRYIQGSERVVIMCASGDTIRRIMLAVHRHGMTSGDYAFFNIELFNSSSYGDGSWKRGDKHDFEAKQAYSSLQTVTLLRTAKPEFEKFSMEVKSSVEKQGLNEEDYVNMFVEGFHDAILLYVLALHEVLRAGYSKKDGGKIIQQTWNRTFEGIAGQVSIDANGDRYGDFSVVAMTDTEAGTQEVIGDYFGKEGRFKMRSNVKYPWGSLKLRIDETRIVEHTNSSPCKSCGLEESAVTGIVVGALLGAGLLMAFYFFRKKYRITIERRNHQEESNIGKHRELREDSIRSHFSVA

[5] = biological target: T2, Atrial natriuretic peptide receptor 3 (Homo sapiens); test: Binding affinity to CM5 sensor chip immobilized human NPR-C (27 to 541 residues) assessed as maximum response by surface plasmon resonance analysis relative to control
Summary of the method: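 SPR on CM5-immobilized NPR-C (27–541) in PBS-P with 1% DMSO, double-referenced. Observed Rmax was expressed as a percentage of theoretical Rmax. Theoretical Rmax was calculated from immobilized protein response, analyte and ligand molecular weights, and binding stoichiometry.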

[6] = biological target: T3, Atrial natriuretic peptide receptor 3; test: Agonist activity at NPRC in rat small mesenteric arteries assessed as vasorelaxation by Organ bath assay; assay type: tissue-based, Artery
[7] = biological target: T2, Atrial natriuretic peptide receptor 3 (Homo sapiens); test: Agonist activity at NPRC in human HeLa cells assessed as decrease in forskolin-induced cAMP level at 100 nM; assay type: cell-based; conditions: filed as agonist
[8] = rat, hepatocytes, 20 min, 1 µM
[9] = biological target: T4, Atrial natriuretic peptide receptor 3 (Mus musculus, UniProt P70180); test: Agonist activity at NPRC in knock out mouse mesenteric arteries assessed as vasorelaxation by Organ bath assay; assay type: tissue-based, Artery
T4 sequence (P70180 whole entry): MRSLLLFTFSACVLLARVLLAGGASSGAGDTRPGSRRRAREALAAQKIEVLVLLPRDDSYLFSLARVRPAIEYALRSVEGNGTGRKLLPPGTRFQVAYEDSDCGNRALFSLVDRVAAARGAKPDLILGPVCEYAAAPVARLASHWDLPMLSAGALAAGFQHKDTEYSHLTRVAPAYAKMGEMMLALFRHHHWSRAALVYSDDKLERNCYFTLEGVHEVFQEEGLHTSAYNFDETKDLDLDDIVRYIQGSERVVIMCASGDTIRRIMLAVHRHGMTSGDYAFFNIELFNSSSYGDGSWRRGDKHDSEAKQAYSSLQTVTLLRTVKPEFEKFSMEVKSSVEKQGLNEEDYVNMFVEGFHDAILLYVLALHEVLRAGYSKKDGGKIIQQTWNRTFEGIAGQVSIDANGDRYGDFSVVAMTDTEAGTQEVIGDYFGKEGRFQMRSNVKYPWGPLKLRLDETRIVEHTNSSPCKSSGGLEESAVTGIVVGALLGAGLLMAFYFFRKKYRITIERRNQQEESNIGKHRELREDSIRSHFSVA

[10] = Protein binding in human plasma by equilibrium dialysis assay
[11] = biological target: T3, Atrial natriuretic peptide receptor 3; test: Agonist activity at NPRC in rat small mesenteric arteries assessed as vasorelaxation preincubated with M372049 for 15 mins followed by compound treatment by Organ bath assay; assay type: tissue-based, Artery
[12] = Stability of compound in pooled human plasma assessed as half life measured upto 120 mins by LC/MS/MS analysis; conditions: 2 h
[13] = Solubility of compound in PBS at 10 mM after 3 hrs by UV analysis; conditions: buffer, 10000 µM
Cytochrome P450 2C9 = Cytochrome P450 2C9 (Homo sapiens, UniProt P11712); test: Inhibition of CYP2C9 in human liver microsomes using diclofenac as substrate preincubated for 10 mins followed by NADPH addition and measured after 10 mins by LC/MS/MS analysis
[14] = Stability in Sprague-Dawley rat hepatocytes assessed as clearance per […] at 1 uM after 20 mins by LC-MS/MS analysis; assay type: ADME, cell-based, Hepatocyte
Cytochrome P450 2C19 = Cytochrome P450 2C19 (Homo sapiens, UniProt P33261); test: Inhibition of CYP2C19 in human liver microsomes using S-mephenytoin as substrate preincubated for 10 mins followed by NADPH addition and measured after 20 mins by LC/MS/MS analysis
[15] = biological target: T4, Atrial natriuretic peptide receptor 3; test: Agonist activity at NPRC in wild type mouse mesenteric arteries assessed as vasorelaxation by Organ bath assay; assay type: tissue-based, Artery

Chain of Cytochrome P450 2C19 (P33261 whole entry): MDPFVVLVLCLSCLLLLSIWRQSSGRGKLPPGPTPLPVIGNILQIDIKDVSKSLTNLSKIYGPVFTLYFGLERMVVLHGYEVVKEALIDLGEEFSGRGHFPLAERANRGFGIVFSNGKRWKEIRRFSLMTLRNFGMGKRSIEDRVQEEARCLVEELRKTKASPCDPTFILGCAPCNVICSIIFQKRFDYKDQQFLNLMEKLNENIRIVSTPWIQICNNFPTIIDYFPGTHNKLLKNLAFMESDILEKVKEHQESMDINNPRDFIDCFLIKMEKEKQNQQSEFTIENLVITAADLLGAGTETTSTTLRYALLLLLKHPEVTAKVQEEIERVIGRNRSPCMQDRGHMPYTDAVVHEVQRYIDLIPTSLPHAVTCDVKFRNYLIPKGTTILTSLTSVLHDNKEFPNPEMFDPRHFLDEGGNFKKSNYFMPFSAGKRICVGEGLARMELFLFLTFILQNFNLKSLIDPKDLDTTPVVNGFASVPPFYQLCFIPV
Chain of Cytochrome P450 2C9 (P11712 whole entry): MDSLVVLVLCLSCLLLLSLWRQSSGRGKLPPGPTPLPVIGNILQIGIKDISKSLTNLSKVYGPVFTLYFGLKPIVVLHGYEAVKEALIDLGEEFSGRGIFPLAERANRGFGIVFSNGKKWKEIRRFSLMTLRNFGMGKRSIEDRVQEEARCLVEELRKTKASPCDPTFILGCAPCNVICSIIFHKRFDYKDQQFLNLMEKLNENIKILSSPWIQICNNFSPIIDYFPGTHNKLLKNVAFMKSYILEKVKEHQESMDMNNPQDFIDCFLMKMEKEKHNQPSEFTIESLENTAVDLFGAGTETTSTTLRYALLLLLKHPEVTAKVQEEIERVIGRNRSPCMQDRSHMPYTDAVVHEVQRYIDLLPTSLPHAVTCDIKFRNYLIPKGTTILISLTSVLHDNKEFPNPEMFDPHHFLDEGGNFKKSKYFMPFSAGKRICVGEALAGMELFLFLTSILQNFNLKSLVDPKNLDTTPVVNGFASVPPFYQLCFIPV

**Q.** For `CC(C)C[C@H](Nc1nc(Cl)nc(Nc2ccc(NS(=O)(=O)c3ccccc3)cc2)n1)C(=O)OC(C)(C)C`, which Kd [1] is on record?
**A.** 99 µM

**Q.** Which Kd [1] does the source give for `CCCCS(=O)(=O)Nc1ccc(Nc2ncnc(N[C@@H](CC(C)C)C(=O)OC(C)(C)C)n2)cc1` here?
**A.** 45.1 µM

**Q.** For `CC(=O)Nc1ccc(Nc2nc(Cl)nc(N[C@@H](CC(C)C)C(=O)OC(C)(C)C)n2)cc1`, which Kd [1] is on record?
**A.** 36.9 µM

**Q.** Which Kd [1] does the source give for `CC(=O)Nc1ccc(Nc2ncnc(N[C@@H](CC(C)C)C(=O)OC(C)(C)C)n2)cc1` here?
**A.** 30.8 µM

**Q.** What about the Activity [2] of the same molecule?
**A.** 20.6%

**Q.** Which EC50 [3] does the source give for `CC(=O)Nc1ccc(Nc2ncnc(N[C@@H](Cc3ccccc3)C(=O)OC(C)(C)C)n2)cc1` here?
**A.** 32 µM

**Q.** And the Kd [1]?
**A.** 31.3 µM

**Q.** And the Activity [2]?
**A.** 9.16%

**Q.** What does the source list for `CC(=O)Nc1ccc(Nc2ncnc(N[C@@H](CCc3ccccc3)C(=O)OC(C)(C)C)n2)cc1`?
**A.** EC50 [4]: 3.76 µM; Kd [1]: 23.8 µM

**Q.** Which Kd [1] does the source give for `CC(=O)Nc1ccc(Nc2ncnc(N[C@@H](CC(C)C)C(=O)OC3CCCC3)n2)cc1` here?
**A.** 25 µM

**Q.** With `CC(=O)Nc1ccc(Nc2ncnc(N[C@@H](Cc3ccc(F)cc3)C(=O)OC(C)(C)C)n2)cc1` as the molecule, how does the EC50 [4] read?
**A.** 4.43 µM

**Q.** And the Kd [1]?
**A.** 23.7 µM

**Q.** With `CCCCS(=O)(=O)Nc1ccc(Nc2nc(Cl)nc(N[C@@H](CC(C)C)C(=O)OC(C)(C)C)n2)cc1` as the molecule, how does the Kd [1] read?
**A.** 25.7 µM

**Q.** For `CC(=O)Nc1ccc(Nc2ncnc(N[C@H](CC(C)C)C(=O)OC(C)(C)C)n2)cc1`, which Rmax [5] is on record?
**A.** < 20%

**Q.** With `CC(=O)Nc1ccc(Nc2ncnc(NCC(=O)OC(C)(C)C)n2)cc1` as the molecule, how does the Kd [1] read?
**A.** 832 µM

**Q.** For `CC(=O)Nc1ccc(Nc2ncnc(N[C@H](C(=O)OC(C)(C)C)C(C)C)n2)cc1`, which Kd [1] is on record?
**A.** 79 µM

**Q.** What does the source list for `CC(=O)Nc1ccc(Nc2ncnc(N[C@@H](C)C(=O)OC(C)(C)C)n2)cc1`?
**A.** EC50 [6]: 3.45 µM; EC50 [4]: 78.1 µM; Rmax [5]: < 20%

**Q.** For `CC(=O)Nc1ccc(Nc2ncnc(N[C@H](C(=O)OC(C)(C)C)C3CCCCC3)n2)cc1`, which EC50 [4] is on record?
**A.** 6.24 µM

**Q.** And the EC50 [3]?
**A.** 327 µM

**Q.** And the Kd [1]?
**A.** 28 µM

**Q.** With `CC(=O)Nc1ccc(Nc2ncnc(N[C@H](COC(C)(C)C)CC(C)C)n2)cc1` as the molecule, how does the Kd [1] read?
**A.** 42.2 µM

**Q.** Which Rmax [5] does the source give for `CC(=O)Nc1ccc(Nc2ncnc(N[C@@H](Cc3ccc(O)cc3)C(=O)OC(C)(C)C)n2)cc1` here?
**A.** < 20%

**Q.** For `CC(=O)Nc1ccc(Nc2ncnc(NC(C)(C)C(=O)OC(C)(C)C)n2)cc1`, which Rmax [5] is on record?
**A.** < 20%

**Q.** With `CC(=O)Nc1ccc(Nc2ncnc(N[C@H](C(=O)OC(C)(C)C)C(C)(C)C)n2)cc1` as the molecule, how does the Kd [1] read?
**A.** 201 µM

**Q.** For `CC(=O)Nc1ccc(Nc2ncnc(N[C@@H](Cc3ccccc3)C(=O)O)n2)cc1`, which EC50 [3] is on record?
**A.** 60 µM

**Q.** Which Kd [1] does the source give for `CC(=O)Nc1ccc(Nc2ncnc(N[C@@H](CC(C)C)C(=O)OC(C)C)n2)cc1` here?
**A.** 84.4 µM

**Q.** Which Activity [7] does the source give for `CC[C@H](C)[C@H](NC(=O)[C@H](CCCNC(=N)N)NC(=O)[C@H](CC(=O)O)NC(=O)[C@H](CCSC)NC(=O)[C@H](CCCNC(=N)N)NC(=O)CNC(=O)CNC(=O)[C@H](Cc1ccccc1)NC(=O)[C@H](CS)NC(=O)[C@H](CO)NC(=O)[C@H](CO)NC(=O)[C@@H](N)CCCNC(=N)N)C(=O)NCC(=O)N[C@@H](C)C(=O)N[C@@H](CS)C(=O)N[C@@H](CC(N)=O)C(=O)O` (H-RSSCFGGRMDRIGACN-OH) here?
**A.** Active

**Q.** For `COC(=O)[C@H](CC(C)C)Nc1nc(Cl)nc(N[C@H]2CC[C@H](Nc3nc(Cl)nc(N[C@@H](CC(C)C)C(=O)OC)n3)CC2)n1`, which t1/2 [8] is on record?
**A.** > 3.613 h

**Q.** What about the EC50 [9] of the same molecule?
**A.** 2.64 µM

**Q.** And the PPB [10]?
**A.** 99.5%

**Q.** And the EC50 [11]?
**A.** 0.47 µM

**Q.** And the EC50 [6]?
**A.** 0.97 µM

**Q.** And the EC50 [4]?
**A.** 1.43 µM

**Q.** And the t1/2 [12]?
**A.** > 1 h

**Q.** And the solubility [13]?
**A.** > 122.52 mg/mL

**Q.** What about the IC50 (Cytochrome P450 2C9) of the same molecule?
**A.** 4.96 µM

**Q.** And the Kd [1]?
**A.** 95.7 µM

**Q.** And the CLH [14]?
**A.** < 0.64 µL/min

**Q.** And the IC50 (Cytochrome P450 2C19)?
**A.** 37.8 µM

**Q.** And the EC50 [15]?
**A.** 1.16 µM

**Q.** And the Activity [2]?
**A.** 31.4%
